ATG4B inh = blocks human ATG4B protease cleavage of LC3 substrate; Q9Y4P1; ATG4B cleavage of LC3-PLA2, NBD-HPC fluorescence, 1 h; inhibition, % at 8.33 µM; actives 0.51% (n = 340,000); AID 504462; in the data active = inhibition above about 40%
Target sequence (Q9Y4P1 whole entry, looked up): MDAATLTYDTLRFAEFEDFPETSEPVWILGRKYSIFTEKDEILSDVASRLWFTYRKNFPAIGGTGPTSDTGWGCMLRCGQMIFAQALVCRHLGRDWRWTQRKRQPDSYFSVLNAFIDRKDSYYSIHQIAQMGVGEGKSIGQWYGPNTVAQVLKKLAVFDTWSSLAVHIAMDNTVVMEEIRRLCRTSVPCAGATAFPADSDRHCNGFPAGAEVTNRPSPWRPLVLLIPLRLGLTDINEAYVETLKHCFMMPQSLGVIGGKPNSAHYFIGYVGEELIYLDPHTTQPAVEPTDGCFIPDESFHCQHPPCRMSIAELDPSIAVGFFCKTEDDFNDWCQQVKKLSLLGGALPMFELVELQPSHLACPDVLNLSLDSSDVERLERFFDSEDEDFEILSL
LEDGF integ inh = blocks HIV-1 LEDGF/p75-dependent DNA integration | actives 0.64% (n = 370,000) | inhibition, % at 3.7 µM | TR-FRET IN-LEDGF/p75 DNA integration, Eu/Cy5;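 active = inhibition above the screen-wide mean plus 3 SD, cut at about 13% in these data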;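 note: signal is the Cy5 over europium emission ratio at 671 and 618 nm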
CSN inh = blocks human CSN-mediated cullin deneddylation. Q92905. Purified CSN, SCF-Nedd8-OG deneddylation, fluorescence polarization. inhibition, % at 12.5 µM. actives 0.38% (n = 360,000). AID 651999;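 active = pattern-corrected inhibition above about 35%, with an unprinted fluorescence ratio check between 0.5 and 1.5, limit read from the data, passing the limit was not always enough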
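assay system = purified human Csn5 enzyme expressed in HEK293T cells | amount = 0.24 nM enzyme | buffer or medium = Tris/NaCl/DTT buffer, pH 7.5 | reagent = 10 nM SCFSkp2-Nedd8OG | compound = one concentration, 12.5 µM, 0.25% DMSO | times = 90 min reaction at room temperature | signal = FP | read-out basis = % inhibition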
UHRF1 MBD2 ctr = blocks human UHRF1 binding to methylated DNA. actives 0.75% (n = 370,000). inhibition, % at 4.4 µM. UHRF1 binding to methylated oligo, TR-FRET; in the data active = inhibition above about 21%;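 note: UHRF1 SRA domain binding a hemimethylated CpG hairpin DNA probe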
MBD2 DNA inh = blocks human MBD2 binding to methylated DNA; Q9UBB5; TR-FRET, MBD2 binding to methylated oligonucleotide; inhibition, % at 4.4 µM; actives 0.31% (n = 370,000); AID 686964; in the data active = inhibition above about 13%
rCAG binder = molecules binding r(CAG) RNA repeats; AID 651821; r(CAG) RNA repeat, TO-PRO-1 dye displacement fluorescence; inhibition, % at 3 µM; actives 1.3% (n = 370,000);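 active = inhibition above the plate cutoff, the mean of all test compounds on that plate plus 3 SD, cut at about 35% in these data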;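 note: higher means more dye released from RNA so lower well fluorescence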
ATG4B confirm = ATG4B (human) inhibition, single-dose confirmed. inhibition, % at 8.33 µM. actives 92% (n = 320). shares compounds with ATG4B inh. AID 504757. ATG4B protease fluorescent substrate cleavage assay; in the data active = inhibition above about 39%
PLA2 counter = counter-screen for ATG4B inhibitors: human phospholipase A2; actives 66% (n = 1,600); inhibition, % at 8.33 µM; purified PLA2, NBD-C6-HPC fluorescence, 45 min; shares compounds with ATG4B inh; in the data active = inhibition above about 50%
Target sequence (P04054 whole entry, looked up): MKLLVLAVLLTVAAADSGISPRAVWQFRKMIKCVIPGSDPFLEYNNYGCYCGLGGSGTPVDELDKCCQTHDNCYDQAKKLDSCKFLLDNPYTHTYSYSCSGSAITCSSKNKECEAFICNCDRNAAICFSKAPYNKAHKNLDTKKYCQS
Each line names hits and unclear results; the compound was inactive in the other large screens (follow-up assays come after a bar, where shown). Rows were chosen to be rich in hits. Some 3.1% of all compounds tested hit in one or more screens of this group.

Cc1ccc(/C=N/Nc2cc(C)nc(NCc3ccccc3)n2)cc1	ATG4B inh 64 | PLA2 counter 77
O=C(CCc1ccncc1)N1CCCC(Nc2ccc(F)cc2)C1 (stereo unspecified)	none
CN(Cc1cn(Cc2ccccc2)nn1)S(=O)(=O)c1ccccc1Br	none (no result: ATG4B inh, CSN inh)
Oc1ccc(Oc2ccccc2F)c2cccnc12	none (no result: ATG4B inh, CSN inh, rCAG binder)
Cc1c(Cl)cccc1Nc1ccccc1C(=O)O	ATG4B inh 44 | ATG4B confirm 57 | PLA2 counter inactive
CCOC(=O)c1cc(-c2c(Cl)cccc2Cl)no1	ATG4B inh 50.1 | PLA2 counter inactive
O/N=C(/c1ccc(F)cc1)C1CC1c1c(F)cccc1Cl (stereo unspecified)	ATG4B inh 48 | PLA2 counter inactive
CCOCCCNc1nc2c(C)cccn2c(=O)c1/C=C1\SC(=S)N(C(C)CC)C1=O (stereo unspecified)	none
Cc1ccc(-n2c(Cc3cccn3C)nnc2SCC(=O)N2CCc3ccccc32)cc1	ATG4B inh 52 | PLA2 counter inactive
COc1ccccc1NNC(=O)c1cc(C(C)(C)C)nn1Cc1ccccc1	none
C[C@@H]1CN([C@H](C)CO)C(=O)c2cc(NC(=O)Cc3ccccc3)ccc2O[C@H]1CN(C)Cc1ccc(Oc2ccccc2)cc1	ATG4B inh 56 | PLA2 counter 68
Cc1cc(C(=O)N/N=C\c2cc(C(C)(C)C)ccc2O)n[nH]1	ATG4B inh 47 (no result: LEDGF integ inh, UHRF1 MBD2 ctr, MBD2 DNA inh, rCAG binder) | PLA2 counter 55
CCn1c(C)c(C)c2cc(C(=O)N3CCc4ccccc4C3)ccc21	ATG4B inh 71.8 | PLA2 counter 73.8
Cc1ccc(C)c(Cn2nnc(C(=O)Nc3ccc4c(c3)OCCO4)c2N)c1	ATG4B inh 55 | PLA2 counter 65
CC(C)CNS(=O)(=O)/C=C/c1ccc(F)cc1CNC(=O)OC(C)(C)C	none (no result: ATG4B inh, CSN inh)
Cc1cc(NCc2ccc(F)cc2)nc2cc(Cl)ccc12	ATG4B inh 51.0 | PLA2 counter 74.5
CCOC(=O)CC[C@@]1(C(=O)OCC)C[C@@H](CC(=O)NCc2cccs2)C(=O)N2CCCC=C21	none (no result: ATG4B inh, CSN inh)
CCSc1nnc(NC(=O)CSc2nnc(Cc3cccn3C)n2CCc2ccccc2)s1	ATG4B inh 58.0 | PLA2 counter 52.0
Cc1c(Cl)cccc1NC(=S)NCc1ccc(Cl)cc1	ATG4B inh 70.2 | PLA2 counter 81.3
O=C(OCC#CCSc1nnc(-c2cccc3ccccc23)o1)c1ccccc1F	none (no result: ATG4B inh, CSN inh, rCAG binder)
CCOc1cc(Br)c(Br)c(C=Nc2ccc(NC(C)=O)cc2)c1O	ATG4B inh 66 | PLA2 counter 55
Cc1c(Cl)cccc1NC(=S)NCc1ccccc1	ATG4B inh 54.4 | PLA2 counter 69.5
O=C(Nc1cccc(C(F)(F)F)c1)O[C@@H]1CC[C@@]23CCCN2C(=O)CCC[C@H]3C1	none (no result: ATG4B inh, CSN inh, rCAG binder)
Cc1ccc(C(=O)NC(=S)Nc2ccccc2N2CCCC2)cc1[N+](=O)[O-]	ATG4B inh 42.0 | PLA2 counter inactive
O=C1C(Nc2ccccc2)=C/C(=N/S(=O)(=O)c2cccs2)c2ccccc21	ATG4B inh 72 (no result: LEDGF integ inh, UHRF1 MBD2 ctr, MBD2 DNA inh, rCAG binder) | PLA2 counter 78
C=CCN(CC=C)C(=S)NC(=O)c1ccc(OC)cc1	none
COc1ccc(/C=C2\SC(=S)N(CC3CCCO3)C2=O)cc1 (stereo unspecified)	none
C=CCn1c(SCc2c(Cl)cccc2Cl)nnc1-c1cccc(C)c1	none (no result: ATG4B inh, CSN inh)
Cn1c(Cc2cccs2)nnc1SCC(=O)Nc1ccc2cn[nH]c2c1	none (no result: ATG4B inh, CSN inh)
O=C1/C(=C/c2ccccc2)CCCc2ccccc21	none
CCCCN1CCN(C(=O)Cn2c(=O)c3ccccc3n(CC)c2=O)CC1	none (no result: ATG4B inh, CSN inh)
Cc1cc(C(=O)N/N=C/c2cc(Br)cc(Br)c2OC(=O)c2cccc(F)c2)n[nH]1	ATG4B inh 44 | PLA2 counter inactive
Cn1cccc1-c1cc(C(=O)N/N=C/c2cc(Br)ccc2O)[nH]n1	ATG4B inh 49 | PLA2 counter 56
COc1cc(/C=C/C(O)=C/C(=O)/C=C/c2ccc(O)cc2)ccc1O	ATG4B inh 48.4 | PLA2 counter inactive
CCCN(CC1CC1)c1nc(C)nc2c1nnn2Cc1ccccc1	none (no result: ATG4B inh, CSN inh)
O=C(Nc1nc(-c2ccccc2)cs1)c1cccc([N+](=O)[O-])c1C(=O)O	ATG4B inh 54.6 | PLA2 counter 64.9
C[C@@H]1CCN(C2CC2)S(=O)(=O)c2ccc(N3CCC[C@H]3CO)cc2O1	none (no result: ATG4B inh, CSN inh)
O=C1/C(=C\c2cc(Cl)c(O)c(Cl)c2)SC(=S)N1Cc1ccccc1	ATG4B inh 44 | PLA2 counter 60
CC[C@@H]1C=C(C(=O)O)[C@H](c2ccc(C)cc2)N1S(=O)(=O)c1ccc(C)cc1	none
Cc1cc(N/N=C/c2ccc(Cl)cc2Cl)nc(NCc2ccccc2)n1	ATG4B inh 85 | PLA2 counter 88
COc1cc(C2C(C#N)=C(N)Oc3cc(O)ccc32)cc2c1OCO2 (stereo unspecified)	none
Cc1ccccc1Cn1cc(NC(=O)CSc2nc3c(c(C(F)(F)F)n2)CCc2ccccc2-3)cn1	ATG4B inh 78 | PLA2 counter 73
CC1(C(=O)NCc2ccccc2)CN(S(C)(=O)=O)CC(=O)N1CCc1ccccc1 (stereo unspecified)	none (no result: ATG4B inh)
COc1cccc(/C=N/N2C(=O)CSC2=S)c1O	none
O=C(NC(=S)Nc1cc(-c2nc3ccccc3[nH]2)ccc1Cl)c1ccc2c(c1)OCO2	ATG4B inh 51.7 | PLA2 counter 59.8
CCOc1cc(CCNC(=O)c2cc3sccc3n2CC)ccc1OC	none (no result: ATG4B inh, CSN inh)
CC(C)c1nc(N2CCN(C(=O)c3ccco3)CC2)c2c3c(sc2n1)CCCC3	ATG4B inh 91.6 | PLA2 counter 89.7
Oc1ccccc1C1CCCCC1c1ccccc1 (stereo unspecified)	ATG4B inh 52 | PLA2 counter inactive
COc1ccc2c(c1OC)C(=O)OC2Nc1nc(-c2ccc(-c3ccccc3)cc2)cs1 (stereo unspecified)	ATG4B inh 64 | ATG4B confirm 39 | PLA2 counter inactive
COc1cccc(C2c3[nH]c4ccccc4c3C[C@H]3C(=O)N(c4ccccc4C(=O)NCCCN4CCOCC4)C(=O)N23)c1 (stereo partly specified)	none
O=S1(=O)CCSC[C@@H](CN2CCCC2)N1	none (no result: ATG4B inh, CSN inh)
COC(=O)c1ccc(NC(=S)Nc2ccc(O)cc2)cc1	none
CCOc1ccc2c(c1)C(NC(C)=O)C(=O)N2CCN1CCOCC1 (stereo unspecified)	none

Bioassay records: PubChem BioAssay, several laboratories
